Source: PubChem BioAssay (several laboratories)
Rows were chosen to be rich in hits. Some 2.5% of all compounds tested hit in one or more screens of this group.
TRPC6 activator: activators of mouse TRPC6 channel; hit rate 0.13% among 310,000; Q61143; B-score at 10 µM; HEK293-TRPC6 membrane potential dye fluorescence; hits give high values;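 active = B-score of the integrated fluorescence ratio above library mean plus 3 SD, and starting fluorescence ratio within library mean plus 5 SD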;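 also: higher score means more depolarization so channel activation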
Target sequence (Q61143 whole entry, looked up): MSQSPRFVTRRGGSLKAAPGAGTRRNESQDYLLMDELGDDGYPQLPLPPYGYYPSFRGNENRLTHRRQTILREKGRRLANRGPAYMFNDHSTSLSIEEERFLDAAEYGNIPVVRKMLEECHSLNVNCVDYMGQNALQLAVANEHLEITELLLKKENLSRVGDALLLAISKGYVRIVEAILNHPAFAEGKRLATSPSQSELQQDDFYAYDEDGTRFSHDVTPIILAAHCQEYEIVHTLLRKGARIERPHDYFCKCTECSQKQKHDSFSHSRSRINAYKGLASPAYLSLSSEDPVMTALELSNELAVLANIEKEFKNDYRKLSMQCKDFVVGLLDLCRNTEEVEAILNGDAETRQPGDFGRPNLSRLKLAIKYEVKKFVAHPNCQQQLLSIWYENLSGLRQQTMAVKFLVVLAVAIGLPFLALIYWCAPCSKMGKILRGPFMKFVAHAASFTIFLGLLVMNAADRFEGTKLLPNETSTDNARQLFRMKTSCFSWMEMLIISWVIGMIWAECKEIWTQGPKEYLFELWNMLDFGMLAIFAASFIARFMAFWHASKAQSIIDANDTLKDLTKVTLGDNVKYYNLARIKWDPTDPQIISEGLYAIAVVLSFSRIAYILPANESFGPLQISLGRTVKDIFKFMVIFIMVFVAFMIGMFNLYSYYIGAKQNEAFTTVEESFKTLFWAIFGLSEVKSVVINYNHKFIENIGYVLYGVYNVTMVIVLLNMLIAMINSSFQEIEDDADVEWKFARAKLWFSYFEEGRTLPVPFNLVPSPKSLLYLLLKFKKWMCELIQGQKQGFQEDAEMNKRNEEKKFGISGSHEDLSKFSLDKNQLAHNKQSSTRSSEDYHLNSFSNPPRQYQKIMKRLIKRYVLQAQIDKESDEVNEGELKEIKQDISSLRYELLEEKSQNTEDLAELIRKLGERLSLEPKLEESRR
Pemphigus Ab inh: blocks pemphigus antibody binding to human desmoglein-3; P32926; DSG3-coupled beads, scFv-anti-DSG3-GFP binding, flow cytometry; hits give low values; binding (percent of control), % at 10 µM; hit rate 0.48% among 310,000; AID 588358;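 active = binding more than 3 SD below its plate's average and above zero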;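 also: hits lower antibody fragment binding to DSG3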
TRPC4 PAM: allosterically enhances the mouse TRPC4 cation channel | Q9QUQ5 | HEK293 TRPC4beta/mu-opioid, DAMGO EC20, Fluo-4 Ca2+ flux; hits give high values | hit rate 0.42% among 310,000 | B-score at 10 µM;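 active = B-score of calcium response area above 5 SD of library B-scores, with initial fluorescence ratio within 5 SD of library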;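 also: B-score of integrated fluorescence ratio over time as area under calcium response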
TRPC4 block: blocks the mouse TRPC4 cation channel. Q9QUQ5. HEK293 TRPC4beta/mu-opioid, DAMGO-evoked Fluo4 calcium flux; hits give low values. B-score at 10 µM. hit rate 0.39% among 300,000. AID 2247;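 active = B-score over 3 SD under the library average, no early fluorescence shift, positive overall ratio signal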
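Assay system: TRPC4beta/mu-opioid receptor HEK293 cell line; compound dosing: single concentration per test compound; detection: Fluo4 Ca2+ flux fluorescence; evaluation: per-well B score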
TRPC6 inhibitor: inhibitors of mouse TRPC6 channel. Q61143. HEK293-TRPC6, membrane potential dye, ACh-evoked depolarization; hits give low values. B-score at 10 µM. hit rate 1.1% among 310,000;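 active = B-score under library mean minus 3 SD, initial fluorescence not abnormally high, positive integrated signal ratio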;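 also: B-score derived from integrated fluorescence ratio over the kinetic read; more negative B-score means stronger inhibition of depolarization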
TRPC4 act: TRPC4 (mouse) channel activation. HEK293 TRPC4beta/mu-opioid, Fluo4 calcium fluorescence; hits give high values. B-score at 10 µM. hit rate 0.49% among 310,000. AID 2237;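 active = B-score above 5 SD of library B-scores, and initial fluorescence ratio not above library mean plus 5 SD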;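 also: positive B-score marks a calcium rise read as TRPC4 activation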
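Assay system: HEK293 stable line with TRPC4beta plus mu-opioid receptor. Times: dye 45 min RT, read 110 s. Measured by: kinetic Fluo4 calcium fluorescence. Measure: B score of integrated ratio. Controls: assay buffer as low control, maximal DAMGO as high control.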
HEK293 MPD ctr: parental HEK293 nonspecific activity of TRPC6 modulators. shares compounds with TRPC6 inhibitor. membrane potential dye fluorescence. membrane potential signal change, % at 10 µM. hit rate 51% among 2,400;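 active = membrane potential signal moves up or down beyond 5 SD from buffer-only wells, on both duplicate plates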
HEK293 MPD ctr 2: second check of TRPC6 modulator effects in parental HEK293 cells; shares compounds with TRPC6 inhibitor; membrane potential dye fluorescence; after compound, maximal acetylcholine stimulation; inhibition, % at 10 µM; hit rate 14% among 2,400;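 active = membrane potential signal drops by more than 5 SD from the mean control signal, in both duplicate plates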;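 also: plate controls were acetylcholine ECmax control wells for no effect and buffer only wells for full effect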
TRPC4/MOR mod: selectivity of TRPC6 modulators against mouse TRPC4; shares compounds with TRPC6 inhibitor; HEK293 TRPC4/mu-opioid, membrane potential fluorescence; percent change from control (negative = decrease, positive = increase), % at 10 µM; hit rate 69% among 2,400; AID 488927;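 active = membrane potential signal moved up or down beyond 5 SD of buffer control wells, in both duplicate plates, actives on both sides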;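 also: plate controls were assay buffer wells for no effect and DAMGO maximal-effect wells for full effect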
TRPC4/MOR inh 2: mouse TRPC4 off-target activity of TRPC6 modulators, second screen | shares compounds with TRPC6 inhibitor | HEK293 TRPC4/mu-opioid, membrane potential dye fluorescence; stimulated with maximal-effect DAMGO | inhibition, % at 10 µM | hit rate 55% among 2,400 | AID 488928;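 active = drop in membrane potential signal beyond 5 SD of the control wells in both duplicate plates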;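 also: TRPC4 counter screen for TRPC6 hits run under conditions tuned for TRPC6 not TRPC4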
TRPC6 block conf: mouse TRPC6 inhibitor confirmation; inhibition, % at 10 µM; hit rate 43% among 3,300; shares compounds with TRPC6 inhibitor; HEK293-TRPC6, membrane potential dye, ACh-evoked depolarization;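 active = fluorescence ratio falls more than 5 SD below the full-stimulation control mean, in both duplicate runs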;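 also: integrated fluorescence ratio of peak minus minimum over baseline after agonist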
TRPC6 act confirm: mouse TRPC6 activator confirmation; activation, % at 10 µM; hit rate 11% among 2,800; HEK293-TRPC6 membrane potential dye fluorescence, FDSS; shares compounds with TRPC6 inhibitor;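 active = ratio signal rise beyond 5 SD above unstimulated control wells' mean, seen in both duplicate runs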;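 also: plate controls were buffer EC0 wells for no effect and acetylcholine ECmax response for full effect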
Starred values were filed as active, the others as inactive; i = inactive; . = not tested or not shown.

SMILES	TRPC6 activator	Pemphigus Ab inh	TRPC4 PAM	TRPC4 block	TRPC6 inhibitor	TRPC4 act	HEK293 MPD ctr	HEK293 MPD ctr 2	TRPC4/MOR mod	TRPC4/MOR inh 2	TRPC6 block conf	TRPC6 act confirm
CCOC(=O)Cn1c(=O)oc2cc(S(=O)(=O)NCCc3ccc(C)cc3)ccc21	i	107	i	i	i	i	.	.	.	.	.	.
CCCCN(C)CCCNC(=O)CN1C(=O)COc2ccc(S(=O)(=O)N3CCOCC3)cc21	i	92	i	i	-5.4*	i	i	i	i	i	i	i
Cc1ccc2sc(N(CCCN(C)C)C(=O)c3ccc(Br)s3)nc2c1C	i	94	i	i	-6.5*	i	i	i	-20%*	80%*	i	i
CCOC(=O)C1CCN(C(=O)Cn2nc(C)n3c(cc4cc(F)ccc43)c2=O)CC1	i	107	i	i	i	i	.	.	.	.	.	.
Cc1ccc(SCCNC(=S)Nc2cc(C)ccc2C)cc1	i	108	i	i	i	i	.	.	.	.	.	.
CCC(C)n1c(=N)c(C#N)cc2c(=O)n3cc(C)ccc3nc21 (configuration not stated)	i	102	i	i	-6.9*	i	i	i	i	i	i	i
CC(C)(C)c1ccc(S(=O)(=O)N2CCC(N3CCCCC3)CC2)cc1	20*	94	i	i	i	i	238%*	i	41%*	36%*	i	122%*
CCOc1ccc(N2CC(C(=O)Nc3ccccn3)CC2=O)cc1 (configuration not stated)	i	114	i	i	i	i	.	.	.	.	.	.
CCCC[n+]1c2ccccc2cc2ccccc21	i	86	i	-5*	-6.3*	i	-170%*	i	-100%*	74%*	56%*	i
COc1ccc(S(=O)(=O)NC2CCN(Cc3ccccc3)CC2)cc1NC(C)=O	.	97	.	.	.	.	.	.	.	.	.	.
O=C(CSc1nncs1)Nc1nccs1	i	94	i	i	i	i	.	.	.	.	.	.
C=CCN1C=CC=C/C1=C1\SC(=S)N(C)C1=O	i	102	i	i	-5.1*	i	i	i	i	i	i	i
CCOC(=O)c1ccc(-c2ccc3c(c2)CCC3)nc1C	i	106	i	i	i	i	.	.	.	.	.	.
Cc1ccc(C)n1-c1nnc(N2CCC(C(=O)NCCCN3CCN(C)CC3)CC2)s1	i	105	i	i	i	i	.	.	.	.	.	.
C=C(C)CSc1nnc(CCCCCNC(=O)OC(C)(C)C)o1	i	.	i	i	i	i	.	.	.	.	.	.
Nc1nc(-c2c(Cl)cccc2Cl)no1	i	.	i	i	i	i	.	.	.	.	.	.
CC1CCN(Cc2c(C(=O)N/N=C/c3cc(Cl)ccc3O)nnn2-c2nonc2N)CC1	i	105	i	i	-5.5*	i	i	i	i	i	i	i
CC1C/C(=N/Nc2nc3ccccc3[nH]2)CC(C)(C)C1 (configuration not stated)	i	103	i	i	-5.4*	i	i	i	i	48%*	i	i
CN(C)CCN(C(=O)C1=COCCO1)c1nc2ccc(F)cc2s1	i	.	i	i	-7*	i	-139%*	i	-30%*	40%*	i	i
CCc1ccccc1NC(=O)CN1CCN(C(=O)CCC(=O)N2CCC(c3ccccc3)=N2)CC1	.	99	.	.	.	.	.	.	.	.	.	.
O=C(CNC1CCCC1)Nc1ccc(N2CCCCCC2)cc1	i	103	i	i	-5.3*	i	i	i	-13%*	66%*	66%*	i
CCn1cc(C(=O)N[C@@H](CCSC)C(=O)NCCCN2CCOCC2)c(=O)c2cc3c(cc21)OCO3	i	103	i	i	i	i	.	.	.	.	.	.
O=C(CCCN1C(=O)NC2(CCCC2)C1=O)NCc1ccccc1	.	99	.	.	.	.	.	.	.	.	.	.
CCOC(=O)C1CCCN(S(=O)(=O)c2cnc(Cl)c(Br)c2)C1 (configuration not stated)	i	105	i	i	i	i	.	.	.	.	.	.
COC(=O)c1c(NC(=O)CN2CCN(Cc3ccc4c(c3)OCO4)CC2)sc(C)c1C	i	101	i	i	i	i	.	.	.	.	.	.
O=C(c1cccs1)N1CCC(c2nc3c(nnn3Cc3c(Cl)cccc3Cl)c(=O)[nH]2)CC1	i	95	i	i	-5.4*	i	i	i	i	i	i	i
CC(=O)c1c(C)nc(-c2ccc(Cl)cc2)nc1NC(=O)C(C)C	i	100	i	i	-6*	i	i	106%*	18%*	i	72%*	.
COc1cc2c(cc1OC)-c1cc(NCc3ccccn3)nc(=O)n1CC2	i	99	i	i	-5.4*	i	-196%*	i	-34%*	i	i	i
Cc1cc(Nc2cccc([N+](=O)[O-])c2)c2ccccc2n1	i	114	i	i	-8.1*	i	-164%*	i	-34%*	52%*	46%*	i
O=C(CN1CCN(c2ccccn2)CC1)N1c2ccccc2Sc2ccc(C(F)(F)F)cc21	i	98	i	i	i	i	.	.	.	.	.	.
